Activity calls are given as the source filed them. No cut-off for these calls is given here.
Tests used:
[1] = Inhibition of soybean 5LOX assessed as conversion of sodium linoleate to 13-[…] acid; set-up: species or system Glycine max
In short: (§1)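 Soybean lipoxygenase (1/9 × 10^-4 w/v in saline) incubated at room temperature with compound in DMSO and 0.1 mM sodium linoleate. Formation of 13-hydroperoxylinoleic acid followed at 234 nm. NDGA reference inhibitor. At least triplicate.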

MCF7 [2] = assay: Antiproliferative activity against human MCF7 cells after 48 hrs by sulforhodamine B assay; type: functional; conditions: MCF7, 48 h
In short: (§2)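 Cells grown in RPMI 1640 with 5% heat-inactivated FCS, 2 mM L-glutamine and antibiotics at 37 °C, 5% CO2; viability >95% by trypan blue. Seeded at 5.000-7.500 cells/well and preincubated 24 h. Compound in DMSO added at 10-fold dilutions (100 to 0.01 µM) for 48 h. TCA fixation, SRB staining, absorbance at 530 nm. GI50, TGI and LC50 derived. Three independent experiments, each in triplicate.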

[3] = Lipophilicity, RM of the compound assessed by RPTLC; type: physicochemical
In short: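 Determined by reverse-phase TLC with plates developed in mobile-phase-saturated closed tanks at 24 °C and spots detected under UV. RM = log[(1/Rf) − 1], from 10 individual Rf measurements.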

Rattus norvegicus [4] = assay: Toxicity in Fischer-344 rat assessed as ulcerogenicity at 0.2 mmol/kg, ip; type: organism-based; conditions: in vivo
SF-268 [5] = assay: Cytotoxicity against human SF268 cells after 48 hrs by sulforhodamine B assay; type: cell-based; conditions: sf-268, 48 h
In short: (§3)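 Cells grown in RPMI 1640 with 5% heat-inactivated FCS, 2 mM L-glutamine and antibiotics, 37 °C, 5% CO2; viability >95% by trypan blue. Seeded 5.000-7.500 cells/well and preincubated 24 h. Compounds in DMSO added at 10-fold dilutions (100 to 0.01 µM) for 48 h. Fixed with cold TCA, SRB-stained, absorbance read at 530 nm. GI50, TGI and LC50 derived from three independent experiments, each in triplicate.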

[6] = Therapeutic index, ratio of LC50 for human NCI-H460 cells to GI50 for human NCI-H460 cells; type: cell-based; conditions: read-out: TI
In short: (§4)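 Index is LC50/GI50 from the 48 h SRB growth assay (100–0.01 µM, 10-fold dilutions). Where LC50 exceeded 100 µM, the highest concentration tested, it was taken as 100 µM.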

MCF7 [7] = assay: Cytotoxicity against human MCF7 cells after 48 hrs by sulforhodamine B assay; type: cell-based; conditions: mcf7, 48 h; in short: as §3
NCI-H460 [8] = assay: Cytotoxicity against human NCI-H460 cells after 48 hrs by sulforhodamine B assay; type: cell-based; conditions: nci-h460, 48 h; in short: as §3
Rattus norvegicus [9] = assay: Antiinflammatory activity in carrageenan-induced Fischer-344 rat paw oedema at 0.01 mmol/kg, ip after 3.5 hrs; type: functional; conditions: for inhibition in vivo at 10 µmol/kg: Fischer-344, ip
In short: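 Fischer-344 rats (150–200g), both sexes, pregnant females excluded, 6–15 per group. Oedema induced in right hind paw by intradermal 0.1 mL 2% carrageenin in water. Compound given ip with the carrageenin, dissolved in water (HCl salt) or suspended with Tween 80 (bases). Euthanized at 3.5 h. Injected minus uninjected paw weight compared with water-treated controls as % inhibition. Mean of two experiments.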

[10] = Therapeutic index, ratio of LC50 for human SF268 cells to GI50 for human SF268 cells; type: cell-based, SF-268; conditions: read-out: TI; in short: as §4
[11] = target: Aldo-keto reductase family 1 member B1 (Rattus norvegicus) (UniProt P07943); assay: Inhibition of ALR2 in Fischer-344 rat lens at 100 uM; type: tissue-based; conditions: Lens of camera-type eye
In short: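 Enzyme partially purified from lenses of Fischer-344 rats of both sexes. Lenses homogenized in cold water, spun at 10000 g, 0-4 °C, 15 min; supernatant precipitated at 40% ammonium sulphate saturation and spun again. Compound in 10% aqueous DMSO, tested at 100 µM. D,L-glyceraldehyde substrate; NADPH consumption read at 340 nm. At least triplicate.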

NCI-H460 [12] = assay: Antiproliferative activity against human NCI-H460 cells after 48 hrs by sulforhodamine B assay; type: functional; conditions: NCI-H460, 48 h; in short: as §2
[13] = Therapeutic index, ratio of LC50 for human MCF7 cells to GI50 for human MCF7 cells; type: cell-based; conditions: read-out: TI; in short: as §4
SF-268 [14] = assay: Antiproliferative activity against human SF268 cells after 48 hrs by sulforhodamine B assay; type: functional; conditions: SF-268, 48 h; in short: as §2
Glycine max = assay: Inhibition of soybean 5LOX assessed as conversion of sodium linoleate to 13-[…] acid at 100 uM; in short: as §1

In the case of `O=C1/C(=C/c2c[nH]c3ccccc23)CNC/C1=C\c1c[nH]c2ccccc12`, the IC50 [1] is reported as 280 µM, the GI50 (MCF7 [2]) is reported as 3.7 µM and the TGI (MCF7 [2]) is reported as 6 µM. For the same compound, the Rm [3] was 0.597, the Activity (Rattus norvegicus [4]) was “Non-toxic” and the LC50 (SF-268 [5]) was 8.2 µM. The selectivity ratio [6] was 2.4, the LC50 (MCF7 [7]) was 8.2 µM and the LC50 (NCI-H460 [8]) was 8.7 µM. It also gave an inhibition in vivo at 10 µmol/kg (Rattus norvegicus [9]) of 33%, a selectivity ratio [10] of 2.5 and an inhibition [11] of 27.8%. It also gave a GI50 (NCI-H460 [12]) of 3.5 µM, a TGI (NCI-H460 [12]) of 6.1 µM and a selectivity ratio [13] of 2.2. It also gave a GI50 (SF-268 [14]) of 3.3 µM and a TGI (SF-268 [14]) of 5.7 µM.
Work on `COc1ccc2c(c1)c(CC(=O)O)c(C)n2C(=O)c1ccc(Cl)cc1` [INDOMETHACIN] yielded an inhibition in vivo at 10 µmol/kg (Rattus norvegicus [9]) of 47%.
In the case of `O=C1/C(=C/c2cccs2)CNC/C1=C\c1cccs1`, the IC50 [1] is reported as 330 µM, the GI50 (MCF7 [2]) is reported as over 100 µM and the TGI (MCF7 [2]) is reported as over 100 µM. For the same compound, the Rm [3] was 0.176, the Activity (Rattus norvegicus [4]) was “Non-toxic” and the LC50 (SF-268 [5]) was over 100 µM. For the same compound, the LC50 (MCF7 [7]) was over 100 µM, the LC50 (NCI-H460 [8]) was over 100 µM and the inhibition (Rattus norvegicus [9]) was “inactive”. It also gave a selectivity ratio [10] of 1, an inhibition [11] of 45.5% and a GI50 (NCI-H460 [12]) of over 100 µM. The TGI (NCI-H460 [12]) was over 100 µM, the GI50 (SF-268 [14]) was 98.8 µM and the TGI (SF-268 [14]) was over 100 µM.
For `Cc1ccsc1/C=C1\CNC/C(=C\c2sccc2C)C1=O`, the GI50 (MCF7 [2]) was 63 µM, the TGI (MCF7 [2]) was over 100 µM and the Rm [3] was -0.03. For the same compound, the Activity (Rattus norvegicus [4]) was “Non-toxic”, the LC50 (SF-268 [5]) was over 100 µM and the selectivity ratio [6] was 1.4. For the same compound, the LC50 (MCF7 [7]) was over 100 µM, the LC50 (NCI-H460 [8]) was over 100 µM and the inhibition in vivo at 10 µmol/kg (Rattus norvegicus [9]) was 27%. The selectivity ratio [10] was 1.9, the inhibition [11] was 56% and the inhibition (Glycine max) was “inactive”. The GI50 (NCI-H460 [12]) was 73.2 µM, the TGI (NCI-H460 [12]) was over 100 µM and the selectivity ratio [13] was 1.6. For the same compound, the GI50 (SF-268 [14]) was 53.8 µM and the TGI (SF-268 [14]) was over 100 µM.
`O=C1/C(=C/c2ccccc2)CNC/C1=C\c1ccccc1` gave a GI50 (MCF7 [2]) of 0.8 µM, a TGI (MCF7 [2]) of 4.1 µM and a Rm [3] of 0.135. The Activity (Rattus norvegicus [4]) was “Non-toxic”, the LC50 (SF-268 [5]) was 9.1 µM and the selectivity ratio [6] was 5.2. It also gave an LC50 (MCF7 [7]) of 9 µM, an LC50 (NCI-H460 [8]) of 10.3 µM and an inhibition in vivo at 10 µmol/kg (Rattus norvegicus [9]) of 43%. The selectivity ratio [10] was 10, the inhibition [11] was 49% and the inhibition (Glycine max) was 8%. It also gave a GI50 (NCI-H460 [12]) of 2 µM, a TGI (NCI-H460 [12]) of 6.1 µM and a selectivity ratio [13] of 11.6. The GI50 (SF-268 [14]) was 0.9 µM and the TGI (SF-268 [14]) was 4.7 µM.
For `Cc1ccc(/C=C2\CNC/C(=C\c3ccc(C)s3)C2=O)s1`, the GI50 (MCF7 [2]) was 80.7 µM, the TGI (MCF7 [2]) was over 100 µM and the Rm [3] was 0.031. The Activity (Rattus norvegicus [4]) was “Non-toxic”, the LC50 (SF-268 [5]) was over 100 µM and the selectivity ratio [6] was 1. It also gave an LC50 (MCF7 [7]) of over 100 µM, an LC50 (NCI-H460 [8]) of over 100 µM and an inhibition in vivo at 10 µmol/kg (Rattus norvegicus [9]) of 62%. For the same compound, the selectivity ratio [10] was 1.5, the inhibition [11] was “inactive” and the inhibition (Glycine max) was “inactive”. The GI50 (NCI-H460 [12]) was 99.3 µM, the TGI (NCI-H460 [12]) was over 100 µM and the selectivity ratio [13] was 1.2. The GI50 (SF-268 [14]) was 65.2 µM and the TGI (SF-268 [14]) was over 100 µM.
Compound `O=C1/C(=C/c2ccc3[nH]ccc3c2)CNC/C1=C\c1ccc2[nH]ccc2c1` has an IC50 [1] of 410 µM, a GI50 (MCF7 [2]) of 69.5 µM and a TGI (MCF7 [2]) of over 100 µM. For the same compound, the Rm [3] was 0.166, the Activity (Rattus norvegicus [4]) was “Non-toxic” and the LC50 (SF-268 [5]) was over 100 µM. For the same compound, the LC50 (MCF7 [7]) was over 100 µM, the LC50 (NCI-H460 [8]) was over 100 µM and the inhibition in vivo at 10 µmol/kg (Rattus norvegicus [9]) was 36%. The inhibition [11] was “inactive”, the GI50 (NCI-H460 [12]) was over 100 µM and the TGI (NCI-H460 [12]) was over 100 µM. The selectivity ratio [13] was 1.4, the GI50 (SF-268 [14]) was over 100 µM and the TGI (SF-268 [14]) was over 100 µM.
For `O=C1/C(=C/c2ccc(OCc3ccc(Br)cc3)cc2)CNC/C1=C\c1ccc(OCc2ccc(Br)cc2)cc1`, the GI50 (MCF7 [2]) was 49.9 µM, the TGI (MCF7 [2]) was 96.8 µM and the Rm [3] was 0.076. The Activity (Rattus norvegicus [4]) was “Non-toxic”, the LC50 (SF-268 [5]) was over 100 µM and the LC50 (MCF7 [7]) was over 100 µM. For the same compound, the LC50 (NCI-H460 [8]) was over 100 µM, the inhibition in vivo at 10 µmol/kg (Rattus norvegicus [9]) was 49% and the inhibition [11] was “inactive”. It also gave an inhibition (Glycine max) of 18%, a GI50 (NCI-H460 [12]) of over 100 µM and a TGI (NCI-H460 [12]) of over 100 µM. For the same compound, the selectivity ratio [13] was 2, the GI50 (SF-268 [14]) was over 100 µM and the TGI (SF-268 [14]) was over 100 µM.
`O=C1/C(=C/c2c[nH]cn2)CNC/C1=C\c1c[nH]cn1` showed a GI50 (MCF7 [2]) of over 100 µM, a TGI (MCF7 [2]) of over 100 µM and a Rm [3] of -0.552. The Activity (Rattus norvegicus [4]) was “Non-toxic”, the LC50 (SF-268 [5]) was over 100 µM and the LC50 (MCF7 [7]) was over 100 µM. The LC50 (NCI-H460 [8]) was over 100 µM, the inhibition in vivo at 10 µmol/kg (Rattus norvegicus [9]) was 11.5% and the inhibition [11] was “inactive”. For the same compound, the inhibition (Glycine max) was 36%, the GI50 (NCI-H460 [12]) was over 100 µM and the TGI (NCI-H460 [12]) was over 100 µM. For the same compound, the GI50 (SF-268 [14]) was over 100 µM and the TGI (SF-268 [14]) was over 100 µM.
For `COc1cc(/C=C/C(=O)CC(=O)/C=C/c2ccc(O)c(OC)c2)ccc1O` [CURCUMIN], the GI50 (MCF7 [2]) was 4.7 µM, the TGI (MCF7 [2]) was 8.3 µM and the LC50 (SF-268 [5]) was 61 µM. The selectivity ratio [6] was 5, the LC50 (MCF7 [7]) was 67.2 µM and the LC50 (NCI-H460 [8]) was 83.4 µM. The selectivity ratio [10] was 11.9, the inhibition [11] was 12% and the inhibition (Glycine max) was 38%. For the same compound, the GI50 (NCI-H460 [12]) was 16.7 µM, the TGI (NCI-H460 [12]) was 50.1 µM and the selectivity ratio [13] was 14.2. The GI50 (SF-268 [14]) was 5.1 µM and the TGI (SF-268 [14]) was 9.2 µM.

From ChEMBL document CHEMBL1795273, “Curcumin analogues as possible anti-proliferative & anti-inflammatory agents” (Eur J Med Chem, 2011)
